Data reported in ChEMBL document CHEMBL2157924, “Cyclobutane derivatives as novel nonpeptidic small molecule agonists of glucagon-like peptide-1 receptor” (J Med Chem, 2012).

Legend:
[1] = biological target: T1, Glucagon-like peptide 1 receptor (Rattus norvegicus) (UniProt P32301); experiment: Inhibition of [125I]GLP1 (7-36) amide binding to rat GLP1R expressed in HEK293 cells relative to untreated control; type: cell-based; set-up: concentration or dose not given beside the values; conditions: concentration not given here
T1 sequence (whole entry): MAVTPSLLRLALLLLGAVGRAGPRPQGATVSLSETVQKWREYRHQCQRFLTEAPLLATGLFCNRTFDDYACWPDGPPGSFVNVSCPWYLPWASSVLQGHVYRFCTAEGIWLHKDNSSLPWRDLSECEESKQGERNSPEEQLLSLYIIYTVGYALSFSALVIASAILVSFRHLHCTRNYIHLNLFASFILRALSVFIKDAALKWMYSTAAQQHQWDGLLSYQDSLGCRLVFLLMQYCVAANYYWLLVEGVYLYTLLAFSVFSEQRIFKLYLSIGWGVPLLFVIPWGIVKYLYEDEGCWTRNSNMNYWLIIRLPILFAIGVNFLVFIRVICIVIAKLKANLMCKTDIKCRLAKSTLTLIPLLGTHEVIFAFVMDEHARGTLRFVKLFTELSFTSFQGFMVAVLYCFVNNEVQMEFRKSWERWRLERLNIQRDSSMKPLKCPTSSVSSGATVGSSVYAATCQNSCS
Outline: (§1)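 Membranes (17 μg protein) from HEK293 cells stably expressing rat GLP-1R were preincubated 5 h at 4 °C with FlashBlue beads (150 μg). Then 40 pM [125I]GLP-1(7−36) amide or [125I]Exendin(9−39) was added with aprotinin 2 μg/mL, leupeptin 100 μM and test compound at varied concentrations. Incubated overnight at 4 °C, then bound radioactivity counted. Mean ± SEM of two independent experiments.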

[2] = biological target: T1, Glucagon-like peptide 1 receptor (Rattus norvegicus); experiment: Inhibition of [125I]Exendin (9-39) binding to rat GLP1R expressed in HEK293 cells; type: cell-based; set-up: concentration or dose not given beside the values; conditions: concentration not given here; outline: as §1
[3] = biological target: T2, Glucagon-like peptide 1 receptor (Rattus norvegicus, UniProt P32301); experiment: Inhibition of [125I]GLP1 (7-36) amide binding to rat GLP1R expressed in HEK293 cells; type: cell-based; outline: as §1
T2 sequence (P32301 whole entry): T1 sequence (whole entry)

[4] = biological target: T1, Glucagon-like peptide 1 receptor (Rattus norvegicus); experiment: Agonist activity at rat GLP1R expressed in HEK293 cells assessed as stimulation of cAMP levels incubated for 6 hrs by multiple response element/cAMP response element (MRE/CRE)-driven reporter gene assay relative to 10 nM GLP1; type: functional, cell-based
Outline: (§2)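 Stable HEK293 line co-expressing rat GLP-1R (pCMV-Tag2B) and a luciferase reporter with 3× MRE plus 1× CRE, seeded at 40000 cells/well and cultured overnight. Compounds in DMSO or GLP-1(7−37) were added for 6 h, then cells were lysed and luciferase read (Steady-Glo). The 10 nM GLP-1 maximum was taken as 100%. Mean ± SEM of two independent experiments; some values come from a single run.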

[5] = biological target: T2, Glucagon-like peptide 1 receptor; experiment: Agonist activity at rat GLP1R expressed in HEK293 cells assessed as stimulation of cAMP levels incubated for 6 hrs by multiple response element/cAMP response element (MRE/CRE)-driven reporter gene assay; type: functional, cell-based; outline: as §2

SMILES	inhibition [1] [%]	inhibition [2] [%]	IC50 [3] [µM]	Efficacy [4] [%]	EC50 [5] [µM]
COc1cc([C@H]2[C@](NC(=O)c3ccc(NC(=O)CCl)cc3)(C(=O)O)[C@@H](c3ccc(OC(=O)c4cccs4)c(OC)c3)[C@]2(NC(=O)c2ccc(NC(=O)CCl)cc2)C(=O)O)ccc1OC(=O)c1cccs1	43.8	32.9	8.5	58	3.8
CC(C)(C)OC(=O)Nc1ccc(C(=O)N[C@]2(C(=O)O)[C@H](c3ccccc3)[C@@](NC(=O)c3ccc(NC(=O)OC(C)(C)C)cc3)(C(=O)O)[C@@H]2c2ccccc2)cc1	< 15	< 15	> 20	< 15	> 20
COc1cc([C@H]2[C@](NC(=O)c3ccc(NC(=O)OC(C)(C)C)cc3)(C(=O)O)[C@@H](c3ccc(OC(=O)c4ccc(C)s4)c(OC)c3)[C@]2(NC(=O)c2ccc(NC(=O)OC(C)(C)C)cc2)C(=O)O)ccc1OC(=O)c1ccc(C)s1	40.1	29.4	17.5	67	19.1
COc1cc([C@H]2[C@](NC(=O)c3ccc(NC(=O)OC(C)(C)C)cc3)(C(=O)O)[C@@H](c3ccc(OC(=O)C(C)C)c(OC)c3)[C@]2(NC(=O)c2ccc(NC(=O)OC(C)(C)C)cc2)C(=O)O)ccc1OC(=O)C(C)C	47.2	34.8	7.5	65	1.38
COc1cc([C@H]2[C@](NC(=O)c3ccc(NC(=O)C(C)C)cc3)(C(=O)O)[C@@H](c3ccc(OC(=O)C4CCC4)c(OC)c3)[C@]2(NC(=O)c2ccc(NC(=O)C(C)C)cc2)C(=O)O)ccc1OC(=O)C1CCC1	47.9	36.8	9.6	50.7	15.8
COc1cc([C@H]2[C@](NC(=O)c3ccc(NC(=O)OC(C)(C)C)cc3)(C(=O)O)[C@@H](c3ccc(OCc4ccc(F)cc4)c(OC)c3)[C@]2(NC(=O)c2ccc(NC(=O)OC(C)(C)C)cc2)C(=O)O)ccc1OCc1ccc(F)cc1	< 15	< 15	> 20	< 15	> 20
CCOC(=O)CNC(=O)Nc1ccc(C(=O)N[C@]2(C(=O)O)[C@H](c3ccc(OC(=O)c4cccs4)c(OC)c3)[C@@](NC(=O)c3ccc(NC(=O)NCC(=O)OCC)cc3)(C(=O)O)[C@@H]2c2ccc(OC(=O)c3cccs3)c(OC)c2)cc1	43.8	37.9	4.3	33.7	4.5
COc1cc([C@H]2[C@](NC(=O)c3ccc(NC(=O)OC(C)(C)C)cc3)(C(=O)O)[C@@H](c3ccc(OC(=O)C4CCCCC4)c(OC)c3)[C@]2(NC(=O)c2ccc(NC(=O)OC(C)(C)C)cc2)C(=O)O)ccc1OC(=O)C1CCCCC1	< 15	< 15	> 20	< 15	> 20
COc1cc([C@H]2[C@](NC(=O)c3ccc(NC(=O)OC(C)(C)C)cc3)(C(=O)OC)[C@@H](c3ccc(OC(=O)c4cccs4)c(OC)c3)[C@]2(NC(=O)c2ccc(NC(=O)OC(C)(C)C)cc2)C(=O)OC)ccc1OC(=O)c1cccs1	< 15	< 15	> 20	< 15	> 20
CCCOc1ccc([C@H]2[C@](NC(=O)c3ccc(NC(=O)OC(C)(C)C)cc3)(C(=O)O)[C@@H](c3ccc(OCCC)cc3)[C@]2(NC(=O)c2ccc(NC(=O)OC(C)(C)C)cc2)C(=O)O)cc1	< 15	< 15	> 20	< 15	> 20
COc1cc([C@H]2C[C@]2(NC(=O)c2ccc(NC(=O)OC(C)(C)C)cc2)C(=O)O)ccc1OC(=O)c1cccs1	< 15	< 15	> 20	< 15	> 20
CCC(=O)Nc1ccc(C(=O)N[C@]2(C(=O)O)[C@H](c3ccc(OC(=O)c4cccs4)c(OC)c3)[C@@](NC(=O)c3ccc(NC(=O)CC)cc3)(C(=O)O)[C@@H]2c2ccc(OC(=O)c3cccs3)c(OC)c2)cc1	75.2	36.1	4.9	48.4	0.696
COc1cc([C@H]2[C@](NC(=O)c3ccc(NC(=O)OC(C)(C)C)cc3)(C(=O)O)[C@@H](c3ccc(OC(=O)c4cccs4)c(OC)c3)[C@@]2(NC(=O)c2ccc(NC(=O)OC(C)(C)C)cc2)C(=O)O)ccc1OC(=O)c1cccs1	64.7	55.9	3.6	< 15	> 20
COc1cc([C@H]2[C@](NC(=O)c3ccc(NC(=O)OC(C)(C)C)cc3)(C(N)=O)[C@@H](c3ccc(OC(=O)c4cccs4)c(OC)c3)[C@]2(NC(=O)c2ccc(NC(=O)OC(C)(C)C)cc2)C(N)=O)ccc1OC(=O)c1cccs1	< 15	< 15	> 20	< 15	> 20
COc1cccc([C@H]2[C@](NC(=O)c3ccc(NC(=O)OC(C)(C)C)cc3)(C(=O)O)[C@@H](c3cccc(OC)c3)[C@]2(NC(=O)c2ccc(NC(=O)OC(C)(C)C)cc2)C(=O)O)c1	< 15	< 15	> 20	< 15	> 20
CCCC(=O)Oc1ccc([C@H]2[C@](NC(=O)c3ccc(NC(=O)OC(C)(C)C)cc3)(C(=O)O)[C@@H](c3ccc(OC(=O)CCC)c(OC)c3)[C@]2(NC(=O)c2ccc(NC(=O)OC(C)(C)C)cc2)C(=O)O)cc1OC	65.1	53.8	7.5	86	3.33

More lines, now with the values ahead:

inhibition [1] [%]	inhibition [2] [%]	IC50 [3] [µM]	Efficacy [4] [%]	EC50 [5] [µM]	SMILES
53.6	45.6	1.2	87.5	0.749	COc1cc([C@H]2[C@](NC(=O)c3ccc(NC(=O)C4CCC4)cc3)(C(=O)O)[C@@H](c3ccc(OC(=O)c4cccs4)c(OC)c3)[C@]2(NC(=O)c2ccc(NC(=O)C3CCC3)cc2)C(=O)O)ccc1OC(=O)c1cccs1
75.8	63.5	3.6	86	2.15	COc1cc([C@H]2[C@](NC(=O)c3ccc(NC(=O)OC(C)(C)C)cc3)(C(=O)O)[C@@H](c3ccc(OC(=O)C45CC6CC(CC(C6)C4)C5)c(OC)c3)[C@]2(NC(=O)c2ccc(NC(=O)OC(C)(C)C)cc2)C(=O)O)ccc1OC(=O)C12CC3CC(CC(C3)C1)C2
47.6	33.4	0.5	60.8	1.11	COc1cc([C@H]2[C@](NC(=O)c3ccc(NC(=O)C(C)(C)C)cc3)(C(=O)O)[C@@H](c3ccc(OC(=O)c4cccs4)c(OC)c3)[C@]2(NC(=O)c2ccc(NC(=O)C(C)(C)C)cc2)C(=O)O)ccc1OC(=O)c1cccs1
57.4	52.3	3	29.8	2.12	COc1cc([C@H]2[C@](NC(=O)c3ccc(NC(=S)Nc4cccc5ccccc45)cc3)(C(=O)O)[C@@H](c3ccc(OC(=O)c4cccs4)c(OC)c3)[C@]2(NC(=O)c2ccc(NC(=S)Nc3cccc4ccccc34)cc2)C(=O)O)ccc1OC(=O)c1cccs1
55.4	30.6	2.31	61.1	0.118	COc1cc([C@H]2[C@](NC(=O)c3ccc(NC(C)=O)cc3)(C(=O)O)[C@@H](c3ccc(OC(=O)c4cccs4)c(OC)c3)[C@]2(NC(=O)c2ccc(NC(C)=O)cc2)C(=O)O)ccc1OC(=O)c1cccs1
86.4	67.8	1.2	84.2	0.148	COc1cc([C@H]2[C@](NC(=O)c3ccc(NC(=O)C4CC4)cc3)(C(=O)O)[C@@H](c3ccc(OC(=O)c4cccs4)c(OC)c3)[C@]2(NC(=O)c2ccc(NC(=O)C3CC3)cc2)C(=O)O)ccc1OC(=O)c1cccs1
39.3	37.9	0.3	35.9	0.657	COc1cc([C@H]2[C@](NC(=O)c3ccc(NC(=O)C4CCCC4)cc3)(C(=O)O)[C@@H](c3ccc(OC(=O)c4cccs4)c(OC)c3)[C@@]2(NC(=O)c2ccc(NC(=O)C3CCCC3)cc2)C(=O)O)ccc1OC(=O)c1cccs1
86	68.3	2.7	91	2.5	CCC(=O)Oc1ccc([C@H]2[C@](NC(=O)c3ccc(NC(=O)OC(C)(C)C)cc3)(C(=O)O)[C@@H](c3ccc(OC(=O)CC)c(OC)c3)[C@]2(NC(=O)c2ccc(NC(=O)OC(C)(C)C)cc2)C(=O)O)cc1OC
